From ChEMBL document CHEMBL1145764, “Nonbenzamidine isoxazoline derivatives as factor Xa inhibitors” (Bioorg Med Chem Lett, 2003)

What was measured:
[1] = biological target: Coagulation factor X (Homo sapiens, UniProt P00742); test: Inhibitory activity against factor Xa using human purified enzyme.
Method in brief: (§1)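 Human purified enzyme in 0.1 M sodium phosphate buffer with 0.2 M NaCl and 0.5% polyethylene glycol 6000, pH 7.0. Inhibitor tested at eight half-log concentrations from 10 down to 0.00316. Plates read at 405 nm for 30 min. Rates compared with no-inhibitor controls to give % activity, converted to Ki using substrate concentration and Km. Duplicate runs with common internal standards.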

[2] = biological target: Prothrombin (Homo sapiens, UniProt P00734); test: Inhibitory activity against thrombin using human purified enzyme; method in brief: as §1
[3] = biological target: Serine protease 1 (Homo sapiens, UniProt P07477); test: Inhibitory activity against trypsin using human purified enzyme; method in brief: as §1
[4] = Pharmacokinetic profile in terms of half life was determined at a dose of 5 mg/kg administered intravenously in dog; format: ADME, organism-based, Canis lupus familiaris; parameters: dose 5 mg/kg, route intravenous; settings: in vivo, iv
[5] = Pharmacokinetic profile in terms of clearance was determined at a dose of 5 mg/kg administered intravenously in dog; format: ADME, organism-based, Canis lupus familiaris; parameters: dose 5 mg/kg, route intravenous; settings: in vivo, iv
[6] = biological target: T1, Coagulation factor X (Oryctolagus cuniculus, UniProt O19045); test: Inhibitory activity against Rabbit factor Xa was determined
T1 sequence (O19045 whole entry): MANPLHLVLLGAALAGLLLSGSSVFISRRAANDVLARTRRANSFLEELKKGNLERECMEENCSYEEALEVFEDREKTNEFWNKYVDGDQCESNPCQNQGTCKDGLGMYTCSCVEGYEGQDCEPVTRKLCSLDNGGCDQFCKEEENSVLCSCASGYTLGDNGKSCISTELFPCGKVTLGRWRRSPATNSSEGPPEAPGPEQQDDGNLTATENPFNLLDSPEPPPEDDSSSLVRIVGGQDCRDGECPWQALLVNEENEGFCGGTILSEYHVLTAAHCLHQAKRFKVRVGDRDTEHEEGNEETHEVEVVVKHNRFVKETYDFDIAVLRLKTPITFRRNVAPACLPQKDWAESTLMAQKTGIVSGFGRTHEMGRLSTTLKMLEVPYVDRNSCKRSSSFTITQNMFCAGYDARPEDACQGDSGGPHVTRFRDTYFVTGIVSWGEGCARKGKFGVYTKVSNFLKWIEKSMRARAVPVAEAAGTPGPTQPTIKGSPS

[7] = organism: Oryctolagus cuniculus; test: (§2) Inhibitory concentration required for antithrombotic efficacy in rabbit arterio-venous shunt model; format: functional
[8] = Pharmacokinetic profile in terms of clearance was determined at a dose of 0.5 mg/kg administered intravenously in dog; format: ADME, organism-based, Canis lupus familiaris; parameters: dose 0.5 mg/kg, route intravenous; settings: in vivo, iv
[9] = organism: Oryctolagus cuniculus; test: as §2; format: functional, organism-based
[10] = Pharmacokinetic profile in terms of half life was determined at a dose of 0.5 mg/kg administered intravenously in dog; format: ADME, organism-based, Canis lupus familiaris; parameters: dose 0.5 mg/kg, route intravenous; settings: in vivo, iv

Chain of Serine protease 1 (P07477 whole entry): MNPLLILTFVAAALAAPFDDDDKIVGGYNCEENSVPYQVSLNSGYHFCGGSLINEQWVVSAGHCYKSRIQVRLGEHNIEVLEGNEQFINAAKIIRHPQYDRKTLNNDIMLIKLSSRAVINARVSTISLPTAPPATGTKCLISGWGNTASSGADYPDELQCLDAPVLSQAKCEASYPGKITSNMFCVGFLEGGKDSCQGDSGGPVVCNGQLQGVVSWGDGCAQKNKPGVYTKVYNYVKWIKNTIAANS
Chain of Coagulation factor X (Homo sapiens, UniProt P00742) (P00742 41-179 limits assumed): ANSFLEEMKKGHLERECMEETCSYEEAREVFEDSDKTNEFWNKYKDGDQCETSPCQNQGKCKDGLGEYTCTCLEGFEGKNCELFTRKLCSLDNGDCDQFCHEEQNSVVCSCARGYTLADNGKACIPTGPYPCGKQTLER
Chain of Coagulation factor X (Homo sapiens, UniProt P00742) (P00742 235-488 limits assumed): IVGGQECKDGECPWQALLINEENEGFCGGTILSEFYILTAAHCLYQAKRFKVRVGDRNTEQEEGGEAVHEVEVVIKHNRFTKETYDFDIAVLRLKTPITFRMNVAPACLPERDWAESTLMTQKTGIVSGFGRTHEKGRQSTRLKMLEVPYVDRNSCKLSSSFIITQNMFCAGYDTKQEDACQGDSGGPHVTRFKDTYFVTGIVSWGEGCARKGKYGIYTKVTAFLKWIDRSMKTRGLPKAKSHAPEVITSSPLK

In the case of `COc1ccc(C2=NOC(CNS(C)(=O)=O)(C(=O)Nc3ccc(-c4ccccc4S(N)(=O)=O)cn3)C2)cc1` (centres undefined), the Ki [1] is reported as 10 nM, the Ki [2] is reported as > 6300 nM and the Ki [3] is reported as > 4200 nM.
In the case of `N=C(N)c1cccc(C2=NOC(Cn3cnnn3)(C(=O)Nc3ccc(-c4ccccc4S(N)(=O)=O)cn3)C2)c1` (centres undefined), the half-life [4] is reported as 1.1 h, the clearance [5] is reported as 22 mL/min/kg and the Ki [6] is reported as 0.11 nM. For the same molecule, the ID50 [7] was 0.032 µM/h/kg.
In the case of `CC1(C(=O)Nc2ccc(-c3ccccc3S(N)(=O)=O)cc2)CC(c2ccc(Cl)c(N)c2)=NO1` (centres undefined), the Ki [1] is reported as 130 nM.
`CC1(C(=O)Nc2ccc(-c3ccccc3S(N)(=O)=O)cc2)CC(c2cccc(C(=N)N)c2)=NO1` (centres undefined) showed a Ki [1] of 7.2 nM.
With `CS(=O)(=O)NCC1(C(=O)Nc2ccc(-c3ccccc3S(N)(=O)=O)cn2)CC(c2ccc3onc(N)c3c2)=NO1` (centres undefined) the Ki [1] was 4.6 nM, the Ki [2] was 5200 nM and the Ki [3] was > 5200 nM.
In the case of `Nc1cc(C2=NOC(Cn3cccn3)(C(=O)Nc3ccc(-c4ccccc4S(N)(=O)=O)cn3)C2)ccc1Cl` (racemic), the Ki [1] is reported as 14 nM, the Ki [2] is reported as > 21000 nM and the Ki [3] is reported as > 1600 nM.
With `NC(=O)NCC1(C(=O)Nc2ccc(-c3ccccc3S(N)(=O)=O)cn2)CC(c2ccc(Cl)c(N)c2)=NO1` (racemic) the Ki [1] was 2.5 nM, the Ki [2] was 9300 nM and the Ki [3] was > 1600 nM.
With `CC(=O)NCC1(C(=O)Nc2ccc(-c3ccccc3S(N)(=O)=O)cn2)CC(c2ccc(Cl)c(N)c2)=NO1` (racemic) the Ki [1] was 11 nM, the Ki [2] was > 21000 nM and the Ki [3] was > 1600 nM.
For `Nc1cc(C2=NOC(Cn3cnnn3)(C(=O)Nc3ccc(-c4ccccc4S(N)(=O)=O)cn3)C2)ccc1Cl` (racemic), the Ki [1] was 10 nM, the Ki [2] was > 21000 nM and the Ki [3] was > 1600 nM.
With `Nc1cc(C2=NOC(CNS(=O)(=O)Cc3ccccc3)(C(=O)Nc3ccc(-c4ccccc4S(N)(=O)=O)cn3)C2)ccc1Cl` (racemic) the Ki [1] was 2.2 nM, the Ki [2] was 6200 nM and the Ki [3] was > 4200 nM.
In the case of `Nc1cc(C2=NOC(CNS(=O)(=O)c3ccccc3)(C(=O)Nc3ccc(-c4ccccc4S(N)(=O)=O)cn3)C2)ccc1Cl` (racemic), the Ki [1] is reported as 1.7 nM, the Ki [2] is reported as > 21000 nM and the Ki [3] is reported as > 8000 nM.
In the case of `Nc1cc(C2=NOC(CNS(=O)(=O)CC(F)(F)F)(C(=O)Nc3ccc(-c4ccccc4S(N)(=O)=O)cn3)C2)ccc1Cl` (racemic), the Ki [1] is reported as 3.3 nM, the Ki [2] is reported as 6600 nM and the Ki [3] is reported as > 8000 nM.
With `Nc1cc(C2=NOC(CNS(=O)(=O)c3ccsc3)(C(=O)Nc3ccc(-c4ccccc4S(N)(=O)=O)cn3)C2)ccc1Cl` (racemic) the Ki [1] was 1.2 nM, the Ki [2] was > 21000 nM and the Ki [3] was > 8000 nM.
For `CS(=O)(=O)NCC1(C(=O)Nc2ccc(-c3ccccc3S(N)(=O)=O)cn2)CC(c2ccc(Cl)c(N)c2)=NO1` (racemic), the Ki [1] was 1.9 nM, the Ki [2] was 1300 nM and the Ki [3] was > 8000 nM.
For `Nc1cc(C2=NOC(Cn3cncn3)(C(=O)Nc3ccc(-c4ccccc4S(N)(=O)=O)cn3)C2)ccc1Cl` (racemic), the Ki [1] was 34 nM, the Ki [2] was > 21000 nM and the Ki [3] was > 4200 nM.
With `Nc1cc(C2=NOC(CNS(N)(=O)=O)(C(=O)Nc3ccc(-c4ccccc4S(N)(=O)=O)cn3)C2)ccc1Cl` (racemic) the Ki [1] was 5.5 nM, the Ki [2] was 5900 nM and the Ki [3] was > 8000 nM.
For `Nc1cc(C2=NOC(CNS(=O)(=O)c3cccnc3)(C(=O)Nc3ccc(-c4ccccc4S(N)(=O)=O)cn3)C2)ccc1Cl` (racemic), the Ki [1] was 3 nM, the Ki [2] was 17000 nM and the Ki [3] was > 8000 nM.
In the case of `Nc1cc(C2=NOC(CNC=O)(C(=O)Nc3ccc(-c4ccccc4S(N)(=O)=O)cn3)C2)ccc1Cl` (racemic), the Ki [1] is reported as 15 nM, the Ki [2] is reported as 14000 nM and the Ki [3] is reported as > 8000 nM.
With `CCCS(=O)(=O)NCC1(C(=O)Nc2ccc(-c3ccccc3S(N)(=O)=O)cn2)CC(c2ccc(Cl)c(N)c2)=NO1` (racemic) the Ki [1] was 3.7 nM, the Ki [2] was 18000 nM and the Ki [3] was > 8000 nM.
In the case of `CCNC(=O)NCC1(C(=O)Nc2ccc(-c3ccccc3S(N)(=O)=O)cn2)CC(c2ccc(Cl)c(N)c2)=NO1` (racemic), the Ki [1] is reported as 69 nM, the Ki [2] is reported as > 6300 nM and the Ki [3] is reported as > 4200 nM.
For `Nc1cc(C2=NOC(Cn3cccn3)(C(=O)Nc3ccc(-c4ccccc4S(N)(=O)=O)cn3)C2)ccc1Cl` (single isomer, unassigned; (+)), the Ki [1] was 1100 nM, the Ki [2] was > 21000 nM and the Ki [3] was > 1600 nM.
For `NC(=O)NCC1(C(=O)Nc2ccc(-c3ccccc3S(N)(=O)=O)cn2)CC(c2ccc(Cl)c(N)c2)=NO1` (single isomer, unassigned; (+)), the Ki [1] was 69 nM, the Ki [2] was > 21000 nM and the Ki [3] was > 6000 nM.
For `Nc1cc(C2=NOC(Cn3cnnn3)(C(=O)Nc3ccc(-c4ccccc4S(N)(=O)=O)cn3)C2)ccc1Cl` (single isomer, unassigned; (+)), the Ki [1] was 320 nM, the Ki [2] was > 21000 nM and the Ki [3] was > 1600 nM.
For `CS(=O)(=O)NCC1(C(=O)Nc2ccc(-c3ccccc3S(N)(=O)=O)cn2)CC(c2ccc(Cl)c(N)c2)=NO1` (single isomer, unassigned; (+)), the Ki [1] was 240 nM, the Ki [2] was > 21000 nM and the Ki [3] was > 4200 nM.
In the case of `Nc1cc(C2=NOC(Cn3cccn3)(C(=O)Nc3ccc(-c4ccccc4S(N)(=O)=O)cn3)C2)ccc1Cl` (single isomer, unassigned; (-)), the Ki [1] is reported as 15 nM, the Ki [2] is reported as > 21000 nM and the Ki [3] is reported as > 1600 nM.
With `NC(=O)NCC1(C(=O)Nc2ccc(-c3ccccc3S(N)(=O)=O)cn2)CC(c2ccc(Cl)c(N)c2)=NO1` (single isomer, unassigned; (-)) the clearance [8] was 7.17 mL/min/kg, the Ki [1] was 2.5 nM and the Ki [6] was 4.7 nM. For the same molecule, the ID50 [9] was 5.5 µmol/kg/h, the Ki [2] was 800 nM and the half-life [10] was 2.32 h. The Ki [3] was > 1600 nM.
`CS(=O)(=O)NCC1(C(=O)Nc2ccc(-c3ccccc3S(N)(=O)=O)cn2)CC(c2ccc(Cl)c(N)c2)=NO1` (stereo in doubt) showed a clearance [8] of 8.83 mL/min/kg, a Ki [1] of 1.5 nM and a Ki [6] of 2.3 nM. The ID50 [7] was 8 µM/h/kg, the Ki [2] was 800 nM and the half-life [10] was 7.25 h. For the same molecule, the Ki [3] was > 8000 nM.
In the case of `Nc1cc(C2=NOC(Cn3cnnn3)(C(=O)Nc3ccc(-c4ccccc4S(N)(=O)=O)cn3)C2)ccc1Cl` (stereo in doubt; 20 (-)), the Ki [1] is reported as 7.1 nM, the Ki [2] is reported as 19000 nM and the Ki [3] is reported as > 1600 nM.
